The record followed here is ChEMBL document CHEMBL3046169, “Synthesis and bioactivity study of 2-acylamino-substituted N'-benzylbenzohydrazide derivatives” (2012).

Assay type in all cases: functional
Test [1] deals with Plutella xylostella. Briefly: Pesticidal activity against Plutella xylostella (diamondback moth) second-instar larvae grown on cruciferous vegetables leaves leaves as pest mortality at 600 mg/L measured 48 hr post compound exposure. The essentials: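 Over 20 second-instar larvae on cruciferous vegetable leaves dipped 5 s in compound diluted in distilled water containing 0.05% Triton X-100, excess liquid removed. Kept in illumination box at 25 ± 1 °C; mortality recorded 48 h after treatment. Each test in triplicate.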

The subject of test [2] is Tetranychus cinnabarinus. Put plainly: Pesticidal activity against Tetranychus cinnabarinus (carmine spider mite) third- instar larvae grown on Phaseolus vulgaris leaves assessed as pest mortality at 600 mg/L measured 48 hr post compound exposure. The essentials:
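More than 20 third-instar mite larvae on Phaseolus vulgaris leaves dipped 5 s in compound solutions (water with 0.05% Triton X-100), excess liquor removed. Larvae held at 25 ± 1 °C in illumination box; mortality read at 48 h. Primary screen at 600 mg L⁻¹, follow-up at 400, 200, 100, 50 and 25 mg L⁻¹ with LC50 calculated. Triplicate tests.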

In test [3] the test system is Aphis gossypii. Put plainly: Pesticidal activity against Aphis gossypii (cotton aphid) third-instar nymphae grown on tender Hibiscus syriacus leaves assessed as pest mortality at 600 mg/L measured 24 hr post compound exposure. The note with it: in Hibiscus syriacus. The essentials:
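Leaf-dip bioassay: over 30 healthy apterous third-instar nymphs on tender Hibiscus syriacus leaves dipped 5 s in compound diluted in distilled water with 0.05% Triton X-100, excess fluid removed. Held in illumination box at 25 ± 1 °C; mortality scored after 24 h. Tests in triplicate.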

As to `Cc1cc(Br)cc(C(=O)NNCc2cccc(C(F)(F)F)c2)c1NC(=O)C(C)(C)CCl`, the results for the mortality at 600 µg/mL in test [1], in test [2] and in test [3] were 52%, 72.7% and 78.6%, respectively.

In the case of `Cc1cc(Br)cc(C(=O)NNCc2cccc(C(F)(F)F)c2)c1NC(=O)C(C)(C)C`, the results for the mortality at 600 µg/mL in test [1], in test [2] and in test [3] were 16%, 19.8% and 54.2%, respectively.

As to `Cc1cccc(C(=O)NNCc2ccccc2)c1NC(=O)C(C)(C)CCl`, the mortality at 600 µg/mL in test [1] turned out to be 52%; in test [2], 79.3%; in test [3], 95.6%.

Consider `Cc1cc(Cl)cc(C(=O)NNCc2ccc(F)cc2)c1NC(=O)C(C)(C)CCl`, for which the mortality at 600 µg/mL turned out to be 64% in test [1], 67% in test [2] and 81.5% in test [3].

With `CC(C)(C)C(=O)Nc1ccc(Cl)cc1C(=O)NNCc1ccc(F)cc1`, the mortality at 600 µg/mL in test [2] turned out to be 73.8%; in test [3] it was 91.3%.

Take `CC(C)(C)CC(=O)Nc1ccc(Cl)cc1C(=O)NNCc1ccccc1F`: the mortality at 600 µg/mL in test [1] stood at 28%; in test [2] it was 77.6%; in test [3], 1.8%.

As to `Cc1cc(Br)cc(C(=O)NNCc2ccc(Cl)nc2)c1NC(=O)C(C)(C)CCl`, the mortality at 600 µg/mL in test [1] turned out to be 52%; in test [2] it was 55.8%; in test [3], 33.3%.

As to `Cc1cc(Cl)cc(C(=O)NNCc2ccccc2)c1NC(=O)C(C)(C)CCl`, the mortality at 600 µg/mL in test [1] stood at 52%; in test [2], 50.9%; in test [3], 68.5%.

As to `Cc1cc(Cl)cc(C(=O)NNCc2cccc(C(F)(F)F)c2)c1NC(=O)CC(C)(C)C`, the mortality at 600 µg/mL worked out at 76% in test [1], 77.2% in test [2] and 58.3% in test [3].

For the molecule `Cc1cc(Br)cc(C(=O)NNCc2ccc(Cl)cc2Cl)c1NC(=O)C(C)(C)CCl`, the mortality at 600 µg/mL came to 70% in test [1], 82.5% in test [2] and 3.8% in test [3].

Consider `Cc1cccc(C(=O)NNCc2ccccc2Cl)c1NC(=O)C(C)(C)C`, for which the values for the mortality at 600 µg/mL in test [1], in test [2] and in test [3] were 64%, 5.9% and 92.2%, respectively.

In the case of `Cc1cccc(C(=O)NNCc2ccc(Cl)nc2)c1NC(=O)CC(C)(C)C`, the mortality at 600 µg/mL in test [1] amounted to 100%; in test [2] it was 19.3%; in test [3] it was 65.5%.

As to `Cc1cc(Cl)cc(C(=O)NNCc2ccc(Cl)cc2Cl)c1NC(=O)C(C)(C)C`, the mortality at 600 µg/mL in test [1] was found to be 64%; in test [2] it was 69%; in test [3], 77.8%.

Regarding `Cc1cccc(C(=O)NNCc2cccc(C(F)(F)F)c2)c1NC(=O)C(C)(C)C`, the mortality at 600 µg/mL is 64% in test [1], 46.8% in test [2] and 75% in test [3].

`Cc1cc(Cl)cc(C(=O)NNCc2ccc(Cl)nc2)c1NC(=O)C(C)(C)C`: the mortality at 600 µg/mL worked out at 50% in test [1], 81.3% in test [2] and 24.2% in test [3].

Take `Cc1cc(Cl)cc(C(=O)NNCc2ccccc2F)c1NC(=O)C(C)(C)C`: the mortality at 600 µg/mL amounted to 76% in test [1], 80.5% in test [2] and 38.9% in test [3].

In the case of `Cc1cccc(C(=O)NNCc2ccccc2)c1NC(=O)C(C)(C)C`, the mortality at 600 µg/mL was 52% in test [1], 16.7% in test [2] and 62.3% in test [3].

As for `Cc1cc(Br)cc(C(=O)NNCc2ccc(Cl)nc2)c1NC(=O)CC(C)(C)C`, the mortality at 600 µg/mL in test [1] turned out to be 40%; in test [2], 23.4%; in test [3], 25.9%.

`Cc1cc(Cl)cc(C(=O)NNCc2ccc(Cl)cc2Cl)c1NC(=O)C(C)(C)CCl`: the results for the mortality at 600 µg/mL in test [2] and in test [3] were 73.8% and 42.3%, respectively.

On to `Cc1cc(Br)cc(C(=O)NNCc2ccc(Cl)cc2Cl)c1NC(=O)C(C)(C)C`, for which the mortality at 600 µg/mL in test [1] was 34%; in test [2] it was 77%; in test [3], 90.2%.

One may read the mortality as the share of the test organisms that died.
